Source: ChEMBL document CHEMBL3526016, “Interaction of lapatinib with cytochrome P450 3A5” (Drug Metab Dispos, 2012)
Values belong to the molecule of their own block, whether it stands above or below them.

Legend:
Format in all cases: ADME
[1] = biological target: T1, Cytochrome P450 3A5 (Homo sapiens, UniProt P20815); test: Inhibition of human recombinant CYP3A5 using testosterone as substrate assessed as testosterone 6-beta-hydroxylation at 5 to 50 uM preincubated up to 30 mins with NADPH followed by substrate addition measured after 10 mins by LC/MS/MS analysis; conditions: recombinant enzyme
T1 sequence (P20815 whole entry): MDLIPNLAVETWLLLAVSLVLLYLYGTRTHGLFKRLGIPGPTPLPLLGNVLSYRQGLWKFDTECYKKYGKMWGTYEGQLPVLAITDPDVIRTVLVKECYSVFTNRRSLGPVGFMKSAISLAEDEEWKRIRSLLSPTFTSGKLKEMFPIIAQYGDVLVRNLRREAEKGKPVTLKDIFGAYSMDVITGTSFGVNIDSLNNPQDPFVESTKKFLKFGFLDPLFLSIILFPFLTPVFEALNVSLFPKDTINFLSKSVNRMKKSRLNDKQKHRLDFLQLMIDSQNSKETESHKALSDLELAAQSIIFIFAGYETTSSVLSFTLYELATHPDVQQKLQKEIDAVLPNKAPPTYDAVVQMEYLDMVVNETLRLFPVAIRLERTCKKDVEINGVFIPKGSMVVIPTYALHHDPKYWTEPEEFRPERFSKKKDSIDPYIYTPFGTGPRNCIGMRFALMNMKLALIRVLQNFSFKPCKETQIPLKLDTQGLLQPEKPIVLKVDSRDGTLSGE
How it was run: (§1)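 Primary incubation at 37°C (n=3) held 20 pmol/ml rCYP3A5 in 100 mM phosphate (pH 7.4), 0.1% DMSO and 0.9% ACN, with inhibitor; lapatinib was at 2.5–50 µM. NADPH started the reaction; buffer replaced it in negative controls. At 0, 3, 8, 15, 22 and 30 min, aliquots were diluted 10-fold into 200 µM testosterone or 25 µM midazolam with NADPH regenerating system for 10 min at 37°C. 6β-Hydroxytestosterone or 1'-hydroxymidazolam was measured by LC/MS/MS. Ln % residual activity was regressed against time to give kobs.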

[2] = biological target: T1, Cytochrome P450 3A5; test: Drug level assessed as recombinant human CYP3A5-mediated compound formation treated with lapatinib at 50 uM after 60 mins by GSH trapping assay in presence of NADPH; conditions: recombinant enzyme, 1 h
How it was run: (§2)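 Recombinant CYP3A5 at 50 pmol/ml with 5 mM GSH and an NADPH regenerating system in 100 mM potassium phosphate (pH 7.4) was pre-warmed at 37°C. Substrate was added to start the reaction. After 60 min it was quenched with ice-cold ACN and centrifuged, and the supernatant was dried under nitrogen and reconstituted. Adducts were detected by LC/MS/MS MRM scans. Negative controls omitted substrate, NADPH or GSH.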

[3] = biological target: T1, Cytochrome P450 3A5; test: Drug level assessed as recombinant human CYP3A5-mediated compound formation treated with O-dealkylated lapatinib at 50 uM after 60 mins by GSH trapping assay in presence of NADPH; conditions: recombinant enzyme, 1 h; how it was run: as §2
[4] = biological target: T2, CYP3A5 (Homo sapiens, UniProt P20815); test: Ratio of Kinact to Ki for recombinant human CYP3A5 using testosterone as substrate; conditions: recombinant human CYP3A5, probe testosterone
T2 sequence (P20815 whole entry): as above
How it was run: (§3)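 Primary: rCYP3A5 20 pmol/ml, inhibitor 2.5–50 μM, 100 mM phosphate pH 7.4, 37°C, NADPH-initiated; aliquots at 0–30 min diluted 10-fold into secondary mix with 200 μM testosterone plus NADPH regenerating system, 10 min at 37°C. 6β-hydroxytestosterone by LC/MS/MS, triplicate. ln % residual activity vs time gave kobs; KI, kinact from Kitz-Wilson plot.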

[5] = biological target: CYP3A4 (Homo sapiens, UniProt P08684); test: Ratio of Kinact to Ki for recombinant human CYP3A4 using testosterone as substrate; conditions: recombinant human CYP3A4, probe testosterone
Chain of CYP3A4 (P08684 whole entry): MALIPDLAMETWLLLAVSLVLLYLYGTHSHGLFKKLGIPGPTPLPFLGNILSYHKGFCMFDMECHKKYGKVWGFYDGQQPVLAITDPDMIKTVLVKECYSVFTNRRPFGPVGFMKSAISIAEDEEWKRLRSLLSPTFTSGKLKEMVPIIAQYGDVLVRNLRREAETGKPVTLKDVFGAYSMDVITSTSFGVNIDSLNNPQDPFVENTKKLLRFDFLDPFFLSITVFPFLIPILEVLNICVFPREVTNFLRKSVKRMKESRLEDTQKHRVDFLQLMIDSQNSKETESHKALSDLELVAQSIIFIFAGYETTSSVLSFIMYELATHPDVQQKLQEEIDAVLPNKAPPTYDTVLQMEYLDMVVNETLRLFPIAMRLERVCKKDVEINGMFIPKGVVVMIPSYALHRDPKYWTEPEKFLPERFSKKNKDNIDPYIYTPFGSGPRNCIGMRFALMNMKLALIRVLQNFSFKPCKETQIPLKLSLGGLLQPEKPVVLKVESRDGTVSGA

[6] = biological target: T1, Cytochrome P450 3A5; test: Inhibition of human recombinant CYP3A5 using testosterone as substrate assessed as testosterone 6-beta-hydroxylation at 2.5 to 50 uM preincubated up to 30 mins with NADPH followed by substrate addition by LC/MS/MS analysis; conditions: recombinant enzyme, TDE = time-dependent effect; how it was run: as §3
[7] = biological target: T2, CYP3A5; test: (§4) Inhibition of human recombinant CYP3A5 using testosterone as substrate assessed as testosterone 6-beta-hydroxylation preincubated up to 30 mins with NADPH followed by substrate addition measured after 10 mins by LC/MS/MS analysis; conditions: human, recombinant human CYP3A5, probe testosterone; how it was run: as §3
[8] = biological target: T1, Cytochrome P450 3A5; test: as §4; how it was run: as §3
[9] = biological target: T1, Cytochrome P450 3A5; test: Inhibition of human recombinant CYP3A5 using testosterone as substrate assessed as testosterone 6-beta-hydroxylation at 50 uM preincubated up to 30 mins without NADPH followed by substrate addition measured after 10 mins by LC/MS/MS analysis; conditions: recombinant enzyme; how it was run: as §1
[10] = biological target: T1, Cytochrome P450 3A5; test: Inhibition of human recombinant CYP3A5 using midazolam as substrate assessed as midazolam 1'-hydroxylation at 2.5 to 50 uM preincubated up to 30 mins with NADPH followed by substrate addition measured after 10 mins by LC/MS/MS analysis; conditions: recombinant enzyme; how it was run: as §1
[11] = biological target: T1, Cytochrome P450 3A5; test: Inhibition of human recombinant CYP3A5 at 50 uM preincubated up to 30 mins with NADPH in presence of GSH; conditions: recombinant enzyme
How it was run: (§5)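 Primary incubation at 37°C contained 20 pmol/ml rCYP3A5 in 100 mM phosphate (pH 7.4) with 50 µM lapatinib and NADPH, with or without 2 mM GSH. At 0–30 min, aliquots were diluted 10-fold into secondary incubations with 200 µM testosterone and NADPH regenerating system for 10 min at 37°C. 6β-Hydroxytestosterone was measured by LC/MS/MS. Triplicates were run.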

[12] = biological target: T1, Cytochrome P450 3A5; test: Inhibition of human recombinant CYP3A5 at 50 uM preincubated up to 30 mins with NADPH in absence of GSH; conditions: recombinant enzyme; how it was run: as §5
[13] = biological target: T1, Cytochrome P450 3A5; test: Irreversible inhibition of human recombinant CYP3A5 using testosterone as substrate assessed as residual enzyme activity at 50 uM preincubated up to 30 mins with NADPH followed by substrate addition measured after dialysis
How it was run: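 200 pmol/ml rCYP3A5 with 50 µM lapatinib and NADPH in 100 mM phosphate (pH 7.4) was incubated for 30 min at 37°C (n=3). Mixtures were dialysed (12000–14000 Da cut-off) against buffer at 4°C with one buffer change at 2 h, then for 4 h more. Aliquots before and after dialysis were assayed with 200 µM testosterone for 10 min at 37°C. 6β-Hydroxytestosterone was measured by LC/MS/MS.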

[14] = biological target: T1, Cytochrome P450 3A5; test: Inhibition of human recombinant CYP3A5 using testosterone as substrate assessed as testosterone 6beta-hydroxylation at 50 uM preincubated up to 30 mins with NADPH followed by substrate addition measured after 10 mins by LC/MS/MS analysis; conditions: recombinant enzyme; how it was run: as §1
[15] = biological target: T1, Cytochrome P450 3A5; test: Inhibition of human recombinant CYP3A5 assessed as metabolite-inhibitor complex formation at 50 uM preincubated for 3 to 5 mins with NADPH A followed by NADPH B addition measured every 1 min for 10 mins by UV absorbance spectra analysis; conditions: recombinant enzyme
How it was run: (§6)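 For difference spectra, 50 µM compound with 100 pmol/ml recombinant enzyme and NADPH A in 100 mM potassium phosphate (pH 7.4) was pre-warmed at 37°C for 3–5 min. NADPH B was added to start the reaction. The mixture was scanned from 430 to 495 nm every 1 min for 10 min at 37°C against a reference cuvette, normalized to 0 min. The negative control replaced NADPH B with buffer.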

[16] = biological target: Cytochrome P450 3A4 (Homo sapiens, UniProt P08684); test: Inhibition of human recombinant CYP3A4 assessed as metabolite-inhibitor complex formation at 50 uM preincubated for 3 to 5 mins with NADPH A followed by NADPH B addition measured every 1 min for 10 mins by UV absorbance spectra analysis; conditions: recombinant enzyme; how it was run: as §6
Chain of Cytochrome P450 3A4 (P08684 whole entry): as above

[17] = biological target: T2, CYP3A5; test: Inhibition of human recombinant CYP3A5 assessed as reduction of enzyme-CO complex formation at 50 uM preincubated for 3 to 5 mins with NADPH B followed by NADPH A addition measured after 30 mins by CO difference spectroscopy relative to control
How it was run: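 rCYP3A5 640 pmol/ml with 50 μM inhibitor in 100 mM potassium phosphate pH 7.4, prewarmed 3–5 min at 37°C, NADPH-initiated, incubated 30 min at 37°C (n=3). Quenched in buffer with EDTA, glycerol, NP-40, safranin O; split sample/reference, CO bubbled (~100 bubbles). P450 content = (ΔA450−ΔA490)/0.091; controls without NADPH.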

[18] = biological target: T1, Cytochrome P450 3A5; test: Drug metabolism assessed as recombinant human CYP3A5-mediated quinoneimine metabolite formation by measuring retention time at 50 uM after 60 mins by GSH trapping assay in presence of NADPH; conditions: recombinant enzyme, 1 h; how it was run: as §2

- inhibition (INH) [1]: Not Active
SMILES: CS(=O)(=O)CCNCc1ccc(-c2ccc3ncnc(Nc4ccc(O)c(Cl)c4)c3c2)o1

- Drug metabolism [2]: metabolite_detected
- Drug metabolism [3]: metabolite_detected
SMILES: CS(=O)(=O)CCNCc1ccc(-c2ccc3ncnc(/N=C4\C=CC(=O)C(Cl)=C4)c3c2)o1

- kinact/KI [4]: 10 M⁻¹ s⁻¹
- kinact/KI [5]: 197 M⁻¹ s⁻¹
- inhibition (INH) [6]: tde
- kinact at 10 min [7]: 0.000377 s⁻¹
- Ki [8]: 37.6 µM
- inhibition (INH) ([8]; human, recombinant enzyme, 10 min): Dose-dependent effect
- inhibition (INH) [9]: Not Active
- inhibition (INH) [10]: Not Active
- inhibition (INH) [11]: Not Active
- inhibition (INH) [12]: Active
- inhibition (INH) [13]: Active
- inhibition (INH) [14]: Active
- inhibition (INH) [15]: Not Active
- inhibition (INH) [16]: Active
- inhibition at 0.5 h, 50 µM [17]: 22%
- Retention_time [18]: 1.71 min
SMILES: CS(=O)(=O)CCNCc1ccc(-c2ccc3ncnc(Nc4ccc(OCc5cccc(F)c5)c(Cl)c4)c3c2)o1 [LAPATINIB]
